For eight compounds, Activity results are on record in ChEMBL document CHEMBL1148990, “Effect of benzylic oxygen on the antioxidant activity of phenolic lignans” (J Nat Prod, 2005).

Active and inactive are the calls of the source. No cut-off for these calls is given here.

In experiment [1] the test system is Radical scavenging activity. The experiment is described as follows: Antioxidant activity assessed as DPPH radical scavenging activity. The experiment is classed as functional. An outline of the steps: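 Test sample at 20 µM final mixed with DPPH (0.1 mM); stood 0.5 h at 25 °C, then absorbance read at 517 nm. Activity expressed as decrease of absorbance: DPPH blank minus (DPPH + sample) plus sample-only absorbance.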

A short description of experiment [2]: Antioxidant activity assessed as AAPH radical scavenging activity after 3 hrs. Type of experiment: functional. An outline of the steps:
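Ethyl linoleate (50 mM) oxidized with AAPH (10 mM) in 0.3 M Tween 20/0.05 M phosphate buffer (pH 7.4) micelles; test sample 0.10 mM final (from DMSO stock). Incubation 37 °C, dark, with shaking, 3 h. Aliquot quenched into methanolic trolox; ethyl linoleate hydroperoxide quantified by reverse-phase HPLC at 234 nm from a peak-area calibration equation.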

Regarding `COc1cc(C[C@H]2COC[C@@H]2[C@H](O)c2ccc(O)c(OC)c2)ccc1O`, the outcome in experiment [1] and in experiment [2] was Active.

Take `COc1cc([C@@H]2c3cc(O)c(OC)cc3C[C@H]3COC[C@H]32)ccc1O`: the outcome in experiment [1] and in experiment [2] was Active.

Regarding `COc1cc(C[C@H]2COC[C@@H]2[C@@H](O)c2ccc(O)c(OC)c2)ccc1O`, the result in experiment [1] and in experiment [2] was Active.

On to `COc1cc(C(O)[C@H]2COC[C@@H]2[C@@H](O)c2ccc(O)c(OC)c2)ccc1O` (single isomer, unassigned), for which the result in experiment [1] and in experiment [2] was Active.

For the compound `COc1cc(C[C@H]2COC(=O)[C@@H]2Cc2ccc(O)c(OC)c2)ccc1O`, the result in experiment [1] and in experiment [2] was Active.

For the compound `COc1cc(C[C@H]2COC[C@@H]2C(=O)c2ccc(O)c(OC)c2)ccc1O`, the outcome in experiment [1] and in experiment [2] was Active.

As to `COc1cc([C@@H](O)[C@H]2COC[C@@H]2[C@H](O)c2ccc(O)c(OC)c2)ccc1O`, the result in experiment [1] and in experiment [2] was Active.

`COc1cc(C[C@H]2COC[C@@H]2Cc2ccc(O)c(OC)c2)ccc1O`: the result in experiment [1] and in experiment [2] was Active.
